Data reported in ChEMBL document CHEMBL2321771, “Inhibition of Ebola Virus Infection: Identification of Niemann-Pick C1 as the Target by Optimization of a Chemical Probe” (ACS Med Chem Lett, 2013).
The source made the active and inactive calls. The calls are words filed in the database; no cut-off is given here.

Tests used:
Lassa virus = test: Antiviral activity against Lassa virus by cell based luciferase reporter gene assay; assay type: functional, organism-based; conditions: Mammarenavirus lassaense
Ebolavirus = test: Antiviral activity against Ebola virus by cell based luciferase reporter gene assay; assay type: functional, Ebola virus sp.; conditions: Orthoebolavirus
[1] = target: T1, NPC intracellular cholesterol transporter 1 (Mus musculus) (UniProt O35604); test: Inhibition of mouse NPC1 interaction to Ebola virus GP expressed in LE/LY membrane of CHO cells by immunoblotting; assay type: cell-based
T1 sequence (whole entry): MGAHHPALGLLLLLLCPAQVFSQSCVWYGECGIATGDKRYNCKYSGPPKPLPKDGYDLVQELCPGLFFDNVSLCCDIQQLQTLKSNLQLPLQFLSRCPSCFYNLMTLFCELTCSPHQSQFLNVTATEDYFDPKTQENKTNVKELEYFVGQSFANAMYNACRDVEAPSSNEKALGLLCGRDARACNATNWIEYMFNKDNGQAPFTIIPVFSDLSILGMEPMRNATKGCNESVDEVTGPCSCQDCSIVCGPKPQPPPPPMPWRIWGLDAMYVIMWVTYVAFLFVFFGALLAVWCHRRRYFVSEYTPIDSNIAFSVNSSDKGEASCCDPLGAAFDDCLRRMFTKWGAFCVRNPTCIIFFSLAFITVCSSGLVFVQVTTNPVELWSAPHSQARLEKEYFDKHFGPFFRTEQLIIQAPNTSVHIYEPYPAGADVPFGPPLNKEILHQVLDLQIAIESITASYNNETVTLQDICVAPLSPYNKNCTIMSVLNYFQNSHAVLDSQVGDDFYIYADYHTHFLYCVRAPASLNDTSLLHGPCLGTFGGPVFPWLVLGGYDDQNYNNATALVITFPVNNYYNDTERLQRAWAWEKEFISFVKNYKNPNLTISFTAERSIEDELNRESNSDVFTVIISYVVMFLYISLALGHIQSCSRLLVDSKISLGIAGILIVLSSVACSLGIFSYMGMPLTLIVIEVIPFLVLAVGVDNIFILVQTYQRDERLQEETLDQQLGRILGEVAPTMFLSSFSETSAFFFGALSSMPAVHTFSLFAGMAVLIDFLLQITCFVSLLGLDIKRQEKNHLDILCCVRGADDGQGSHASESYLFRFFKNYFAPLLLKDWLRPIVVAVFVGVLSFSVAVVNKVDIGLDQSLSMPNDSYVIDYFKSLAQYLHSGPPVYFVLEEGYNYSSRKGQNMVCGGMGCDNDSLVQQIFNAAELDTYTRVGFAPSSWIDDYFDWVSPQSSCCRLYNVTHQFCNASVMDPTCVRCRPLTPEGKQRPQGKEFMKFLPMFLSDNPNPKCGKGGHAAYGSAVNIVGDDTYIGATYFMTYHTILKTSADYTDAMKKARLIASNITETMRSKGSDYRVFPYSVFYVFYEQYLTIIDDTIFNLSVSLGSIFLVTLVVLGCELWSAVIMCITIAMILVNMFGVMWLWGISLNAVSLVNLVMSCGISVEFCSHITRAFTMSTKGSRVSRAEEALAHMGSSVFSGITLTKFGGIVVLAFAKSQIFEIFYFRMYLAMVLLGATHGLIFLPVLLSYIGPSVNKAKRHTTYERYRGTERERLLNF
How it was run: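 Late endosome/lysosome membranes from NPC1-null CHO cells, or the same cells stably expressing mouse NPC1, were immobilized on ELISA plates. They were incubated with protease-cleaved Ebola GP in the presence of test compound at specified concentrations. After washing off unbound GP, membranes were solubilized in NP40 and bound GP was detected by GP1-antibody immunoblot. Results are representative of six experiments.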

[2] = system: Vesicular stomatitis virus; test: Antiviral activity against Vesicular stomatitis virus by cell based luciferase reporter gene assay; assay type: functional, organism-based
[3] = target: T2, NPC intracellular cholesterol transporter 1 (Homo sapiens) (UniProt O15118); test: Binding affinity to human NPC1 expressed in LE/LY membrane of CHO cells at 25 uM by immunoblotting; assay type: cell membranes
T2 sequence (whole entry): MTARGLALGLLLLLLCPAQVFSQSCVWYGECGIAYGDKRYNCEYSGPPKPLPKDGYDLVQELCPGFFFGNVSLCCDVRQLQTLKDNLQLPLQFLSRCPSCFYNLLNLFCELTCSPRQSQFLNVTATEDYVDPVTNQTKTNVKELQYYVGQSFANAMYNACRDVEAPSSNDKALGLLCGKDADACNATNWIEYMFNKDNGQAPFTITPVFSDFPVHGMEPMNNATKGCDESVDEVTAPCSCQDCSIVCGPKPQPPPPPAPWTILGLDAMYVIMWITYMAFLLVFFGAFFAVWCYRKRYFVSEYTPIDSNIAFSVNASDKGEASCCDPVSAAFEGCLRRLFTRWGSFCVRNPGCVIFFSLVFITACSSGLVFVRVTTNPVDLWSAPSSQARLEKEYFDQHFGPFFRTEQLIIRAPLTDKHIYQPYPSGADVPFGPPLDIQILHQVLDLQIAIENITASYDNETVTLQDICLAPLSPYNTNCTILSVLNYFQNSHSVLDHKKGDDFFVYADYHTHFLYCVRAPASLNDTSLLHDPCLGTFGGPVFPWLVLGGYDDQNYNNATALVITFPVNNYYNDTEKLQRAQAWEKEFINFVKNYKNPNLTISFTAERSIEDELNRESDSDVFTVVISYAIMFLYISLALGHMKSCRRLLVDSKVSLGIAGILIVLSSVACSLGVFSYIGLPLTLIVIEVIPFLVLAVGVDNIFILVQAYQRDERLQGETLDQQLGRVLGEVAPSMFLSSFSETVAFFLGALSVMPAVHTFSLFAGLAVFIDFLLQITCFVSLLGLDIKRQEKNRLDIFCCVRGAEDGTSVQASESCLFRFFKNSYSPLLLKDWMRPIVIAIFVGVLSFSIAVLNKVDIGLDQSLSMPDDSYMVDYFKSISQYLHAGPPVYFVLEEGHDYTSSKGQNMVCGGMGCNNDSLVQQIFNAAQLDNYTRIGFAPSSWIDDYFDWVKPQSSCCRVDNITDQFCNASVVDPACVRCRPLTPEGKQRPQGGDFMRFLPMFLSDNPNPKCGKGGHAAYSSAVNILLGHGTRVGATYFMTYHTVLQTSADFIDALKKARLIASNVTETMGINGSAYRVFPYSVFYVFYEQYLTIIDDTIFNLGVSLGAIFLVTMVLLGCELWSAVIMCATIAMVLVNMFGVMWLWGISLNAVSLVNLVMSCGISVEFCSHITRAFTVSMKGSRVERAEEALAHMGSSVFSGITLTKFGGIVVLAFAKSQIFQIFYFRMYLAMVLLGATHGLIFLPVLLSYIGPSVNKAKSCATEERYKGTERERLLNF
How it was run: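 Purified late endosome/lysosome membranes came from NPC1-null CHO cells and CHO cells overexpressing human NPC1. […] Cross-linked proteins were click-labelled with Alexa Fluor 488 azide and detected by anti-Alexa 488 immunoblot. NPC1 was confirmed by anti-NPC1 immunoprecipitation and immunoblot.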

SMILES	inhibition (Lassa virus)	IC50 (Ebolavirus) [nM]	inhibition [1]	inhibition [2]	Activity [3]
COC(=O)c1ccc(COc2ccccc2CN2CCN(C(=O)CNC(=O)CC34CC5CC(CC(C5)C3)C4)CC2)cc1	inactive	20	Active	inactive	–
C#Cc1ccc(COc2ccc(N=[N+]=[N-])cc2CN2CCN(C(=O)CNC(=O)CC34CC5CC(CC(C5)C3)C4)CC2)cc1	–	–	Active	–	Active
